# Assay results from ChEMBL document CHEMBL5058577, “EUbOPEN Chemogenomics Library 2 (Multiplex)” (2022).
# Test system: Fibroblast
# Test: Multiplex assay against human fibroblast
# Type: toxicity, cell-based
# Procedure, shortened: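 Tubulin, mitochondrial-mass and membrane-permeability phenotypes are per cents of healthy-nucleus cells. Cells were gated by CellPathfinder machine learning into Hoechst high-intensity objects or normal cells, normal cells into healthy, pyknosed or fragmented nuclei, and pyknosed cells into mitotic or apoptotic. Before that, live cells stained at seeding with Hoechst33342, BioTracker Green Microtubule Cytoskeleton Dye, MitoTracker Red and Annexin V Alexa Fluor 680 were imaged on a CQ1 microscope at 37°C and 5% CO2 after compound addition.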
# [1] = 12 h, 1 µM, compound concentration 1 uM, replicate 1
# [2] = 12 h, 1 µM, compound concentration 1 uM, replicate 2
# [3] = 12 h, 10 µM, compound concentration 10 uM, replicate 1
# [4] = 12 h, 10 µM, compound concentration 10 uM, replicate 2
# [5] = 24 h, 1 µM, compound concentration 1 uM, replicate 1
# [6] = 24 h, 1 µM, compound concentration 1 uM, replicate 2
# [7] = 24 h, 10 µM, compound concentration 10 uM, replicate 1
# [8] = 24 h, 10 µM, compound concentration 10 uM, replicate 2
# [9] = 48 h, 1 µM, compound concentration 1 uM, replicate 1
# [10] = 48 h, 1 µM, compound concentration 1 uM, replicate 2
# [11] = 48 h, 10 µM, compound concentration 10 uM, replicate 1
# [12] = 48 h, 10 µM, compound concentration 10 uM, replicate 2
smiles,measurement,setting,value
CCC(=O)OCC(=O)[C@@]1(OC(=O)CC)[C@@H](C)C[C@H]2[C@@H]3CCC4=CC(=O)C=C[C@]4(C)[C@@]3(Cl)[C@@H](O)C[C@@]21C [BECLOMETHASONE DIPROPIONATE],Population Apoptotic (%),[1],38%
same,Population Fragmented Nuclei (%),[1],13%
same,Population Healthy Nuclei (%),[1],73%
same,Population Hoechst High Intensity Objects (%),[1],3%
same,Population Membrane Permeable-Phenotype (%),[1],1%
same,Population Mitochondria Different-Phenotype (%),[1],2%
same,Population Mitotic Cells (%),[1],61%
same,Population Normal (%),[1],96%
same,Population Pyknosed Nuclei (%),[1],13%
same,Population Tubulin-Different-Phenotype (%),[1],47%
same,Total Cell Count,[1],135
same,Population Apoptotic (%),[2],42%
same,Population Fragmented Nuclei (%),[2],30%
same,Population Healthy Nuclei (%),[2],40%
same,Population Membrane Permeable-Phenotype (%),[2],5%
same,Population Mitochondria Different-Phenotype (%),[2],10%
same,Population Mitotic Cells (%),[2],57%
same,Population Pyknosed Nuclei (%),[2],30%
same,Population Tubulin-Different-Phenotype (%),[2],63%
same,Total Cell Count,[2],155
same,Population Apoptotic (%),[3],40%
same,Population Fragmented Nuclei (%),[3],9%
same,Population Healthy Nuclei (%),[3],69%
same,Population Hoechst High Intensity Objects (%),[3],8%
same,Population Membrane Permeable-Phenotype (%),[3],1%
same,Population Mitochondria Different-Phenotype (%),[3],17%
same,Population Mitotic Cells (%),[3],60%
same,Population Normal (%),[3],91%
same,Population Pyknosed Nuclei (%),[3],20%
same,Population Tubulin-Different-Phenotype (%),[3],87%
same,Total Cell Count,[3],157
same,Population Fragmented Nuclei (%),[4],32%
same,Population Healthy Nuclei (%),[4],42%
same,Population Hoechst High Intensity Objects (%),[4],5%
same,Population Membrane Permeable-Phenotype (%),[4],15%
same,Population Mitochondria Different-Phenotype (%),[4],20%
same,Population Mitotic Cells (%),[4],59%
same,Population Normal (%),[4],94%
same,Population Pyknosed Nuclei (%),[4],24%
same,Population Tubulin-Different-Phenotype (%),[4],94%
same,Total Cell Count,[4],96
same,Population Apoptotic (%),[5],50%
same,Population Fragmented Nuclei (%),[5],16%
same,Population Healthy Nuclei (%),[5],65%
same,Population Hoechst High Intensity Objects (%),[5],1%
same,Population Membrane Permeable-Phenotype (%),[5],3%
same,Population Mitochondria Different-Phenotype (%),[5],2%
same,Population Mitotic Cells (%),[5],50%
same,Population Normal (%),[5],98%
same,Population Pyknosed Nuclei (%),[5],18%
same,Population Tubulin-Different-Phenotype (%),[5],34%
same,Total Cell Count,[5],134
same,Population Apoptotic (%),[6],47%
same,Population Fragmented Nuclei (%),[6],30%
same,Population Healthy Nuclei (%),[6],45%
same,Population Hoechst High Intensity Objects (%),[6],6%
same,Population Membrane Permeable-Phenotype (%),[6],7%
same,Population Mitochondria Different-Phenotype (%),[6],7%
same,Population Mitotic Cells (%),[6],52%
same,Population Normal (%),[6],93%
same,Population Pyknosed Nuclei (%),[6],24%
same,Population Tubulin-Different-Phenotype (%),[6],60%
same,Total Cell Count,[6],150
same,Population Apoptotic (%),[7],40%
same,Population Fragmented Nuclei (%),[7],13%
same,Population Healthy Nuclei (%),[7],66%
same,Population Hoechst High Intensity Objects (%),[7],6%
same,Population Membrane Permeable-Phenotype (%),[7],1%
same,Population Mitochondria Different-Phenotype (%),[7],30%
same,Population Mitotic Cells (%),[7],59%
same,Population Normal (%),[7],93%
same,Population Pyknosed Nuclei (%),[7],19%
same,Population Tubulin-Different-Phenotype (%),[7],86%
same,Total Cell Count,[7],148
same,Population Apoptotic (%),[8],19%
same,Population Fragmented Nuclei (%),[8],38%
same,Population Healthy Nuclei (%),[8],40%
same,Population Membrane Permeable-Phenotype (%),[8],15%
same,Population Mitochondria Different-Phenotype (%),[8],12%
same,Population Mitotic Cells (%),[8],80%
same,Population Pyknosed Nuclei (%),[8],21%
same,Population Tubulin-Different-Phenotype (%),[8],79%
same,Total Cell Count,[8],104
same,Population Apoptotic (%),[9],28%
same,Population Fragmented Nuclei (%),[9],13%
same,Population Healthy Nuclei (%),[9],56%
same,Population Hoechst High Intensity Objects (%),[9],3%
same,Population Membrane Permeable-Phenotype (%),[9],1%
same,Population Mitochondria Different-Phenotype (%),[9],15%
same,Population Mitotic Cells (%),[9],71%
same,Population Normal (%),[9],96%
same,Population Pyknosed Nuclei (%),[9],30%
same,Population Tubulin-Different-Phenotype (%),[9],61%
same,Total Cell Count,[9],132
same,Population Apoptotic (%),[10],52%
same,Population Fragmented Nuclei (%),[10],31%
same,Population Healthy Nuclei (%),[10],41%
same,Population Hoechst High Intensity Objects (%),[10],7%
same,Population Membrane Permeable-Phenotype (%),[10],5%
same,Population Mitochondria Different-Phenotype (%),[10],9%
same,Population Mitotic Cells (%),[10],47%
same,Population Normal (%),[10],92%
same,Population Pyknosed Nuclei (%),[10],27%
same,Population Tubulin-Different-Phenotype (%),[10],54%
same,Total Cell Count,[10],143
same,Population Apoptotic (%),[11],67%
same,Population Fragmented Nuclei (%),[11],21%
same,Population Healthy Nuclei (%),[11],54%
same,Population Hoechst High Intensity Objects (%),[11],6%
same,Population Membrane Permeable-Phenotype (%),[11],0%
same,Population Mitochondria Different-Phenotype (%),[11],47%
same,Population Mitotic Cells (%),[11],32%
same,Population Normal (%),[11],93%
same,Population Pyknosed Nuclei (%),[11],24%
same,Population Tubulin-Different-Phenotype (%),[11],76%
same,Total Cell Count,[11],162
same,Population Apoptotic (%),[12],37%
same,Population Fragmented Nuclei (%),[12],33%
same,Population Healthy Nuclei (%),[12],33%
same,Population Hoechst High Intensity Objects (%),[12],3%
same,Population Membrane Permeable-Phenotype (%),[12],18%
same,Population Mitochondria Different-Phenotype (%),[12],15%
same,Population Mitotic Cells (%),[12],62%
same,Population Normal (%),[12],96%
same,Population Pyknosed Nuclei (%),[12],33%
same,Population Tubulin-Different-Phenotype (%),[12],84%
same,Total Cell Count,[12],99
Nc1nc(-c2ccco2)c2cnn(Cc3ccccc3F)c2n1,Population Apoptotic (%),[1],50%
same,Population Fragmented Nuclei (%),[1],10%
same,Population Healthy Nuclei (%),[1],78%
same,Population Hoechst High Intensity Objects (%),[1],0%
same,Population Membrane Permeable-Phenotype (%),[1],1%
same,Population Mitochondria Different-Phenotype (%),[1],2%
same,Population Mitotic Cells (%),[1],50%
same,Population Normal (%),[1],99%
same,Population Pyknosed Nuclei (%),[1],11%
same,Population Tubulin-Different-Phenotype (%),[1],26%
same,Total Cell Count,[1],189
same,Population Apoptotic (%),[2],45%
same,Population Fragmented Nuclei (%),[2],31%
same,Population Healthy Nuclei (%),[2],50%
same,Population Hoechst High Intensity Objects (%),[2],6%
same,Population Membrane Permeable-Phenotype (%),[2],2%
same,Population Mitochondria Different-Phenotype (%),[2],5%
same,Population Mitotic Cells (%),[2],54%
same,Population Normal (%),[2],93%
same,Population Pyknosed Nuclei (%),[2],17%
same,Population Tubulin-Different-Phenotype (%),[2],42%
same,Total Cell Count,[2],144
same,Population Apoptotic (%),[3],54%
same,Population Fragmented Nuclei (%),[3],16%
same,Population Healthy Nuclei (%),[3],61%
same,Population Hoechst High Intensity Objects (%),[3],8%
same,Population Membrane Permeable-Phenotype (%),[3],0%
same,Population Mitochondria Different-Phenotype (%),[3],7%
same,Population Mitotic Cells (%),[3],45%
same,Population Normal (%),[3],91%
same,Population Pyknosed Nuclei (%),[3],21%
same,Population Tubulin-Different-Phenotype (%),[3],38%
same,Total Cell Count,[3],123
same,Population Apoptotic (%),[4],47%
same,Population Fragmented Nuclei (%),[4],39%
same,Population Healthy Nuclei (%),[4],44%
same,Population Hoechst High Intensity Objects (%),[4],10%
same,Population Membrane Permeable-Phenotype (%),[4],5%
same,Population Mitochondria Different-Phenotype (%),[4],13%
same,Population Mitotic Cells (%),[4],52%
same,Population Normal (%),[4],89%
same,Population Pyknosed Nuclei (%),[4],16%
same,Population Tubulin-Different-Phenotype (%),[4],51%
same,Total Cell Count,[4],147
same,Population Apoptotic (%),[5],50%
same,Population Fragmented Nuclei (%),[5],9%
same,Population Healthy Nuclei (%),[5],82%
same,Population Hoechst High Intensity Objects (%),[5],0%
same,Population Membrane Permeable-Phenotype (%),[5],0%
same,Population Mitochondria Different-Phenotype (%),[5],2%
same,Population Mitotic Cells (%),[5],50%
same,Population Normal (%),[5],100%
same,Population Pyknosed Nuclei (%),[5],7%
same,Population Tubulin-Different-Phenotype (%),[5],24%
same,Total Cell Count,[5],180
same,Population Apoptotic (%),[6],56%
same,Population Fragmented Nuclei (%),[6],29%
same,Population Healthy Nuclei (%),[6],53%
same,Population Hoechst High Intensity Objects (%),[6],6%
same,Population Membrane Permeable-Phenotype (%),[6],4%
same,Population Mitochondria Different-Phenotype (%),[6],5%
same,Population Mitotic Cells (%),[6],43%
same,Population Normal (%),[6],93%
same,Population Pyknosed Nuclei (%),[6],17%
same,Population Tubulin-Different-Phenotype (%),[6],37%
same,Total Cell Count,[6],139
same,Population Apoptotic (%),[7],70%
same,Population Fragmented Nuclei (%),[7],19%
same,Population Healthy Nuclei (%),[7],66%
same,Population Hoechst High Intensity Objects (%),[7],6%
same,Population Membrane Permeable-Phenotype (%),[7],1%
same,Population Mitochondria Different-Phenotype (%),[7],8%
same,Population Mitotic Cells (%),[7],29%
same,Population Normal (%),[7],93%
same,Population Pyknosed Nuclei (%),[7],14%
same,Population Tubulin-Different-Phenotype (%),[7],39%
same,Total Cell Count,[7],127
same,Population Apoptotic (%),[8],43%
same,Population Fragmented Nuclei (%),[8],43%
same,Population Healthy Nuclei (%),[8],44%
same,Population Hoechst High Intensity Objects (%),[8],8%
same,Population Membrane Permeable-Phenotype (%),[8],15%
same,Population Mitochondria Different-Phenotype (%),[8],5%
same,Population Mitotic Cells (%),[8],56%
same,Population Normal (%),[8],91%
same,Population Pyknosed Nuclei (%),[8],11%
same,Population Tubulin-Different-Phenotype (%),[8],46%
same,Total Cell Count,[8],147
same,Population Apoptotic (%),[9],45%
same,Population Fragmented Nuclei (%),[9],16%
same,Population Healthy Nuclei (%),[9],77%
same,Population Hoechst High Intensity Objects (%),[9],3%
same,Population Membrane Permeable-Phenotype (%),[9],2%
same,Population Mitochondria Different-Phenotype (%),[9],1%
same,Population Mitotic Cells (%),[9],54%
same,Population Normal (%),[9],96%
same,Population Pyknosed Nuclei (%),[9],6%
same,Population Tubulin-Different-Phenotype (%),[9],26%
same,Total Cell Count,[9],182
same,Population Apoptotic (%),[10],57%
same,Population Fragmented Nuclei (%),[10],41%
same,Population Healthy Nuclei (%),[10],48%
same,Population Hoechst High Intensity Objects (%),[10],6%
same,Population Membrane Permeable-Phenotype (%),[10],4%
same,Population Mitochondria Different-Phenotype (%),[10],9%
same,Population Mitotic Cells (%),[10],42%
same,Population Normal (%),[10],93%
same,Population Pyknosed Nuclei (%),[10],10%
same,Population Tubulin-Different-Phenotype (%),[10],37%
same,Total Cell Count,[10],147
same,Population Apoptotic (%),[11],80%
same,Population Fragmented Nuclei (%),[11],25%
same,Population Healthy Nuclei (%),[11],65%
same,Population Hoechst High Intensity Objects (%),[11],9%
same,Population Membrane Permeable-Phenotype (%),[11],0%
same,Population Mitochondria Different-Phenotype (%),[11],10%
same,Population Mitotic Cells (%),[11],20%
same,Population Normal (%),[11],90%
same,Population Pyknosed Nuclei (%),[11],9%
same,Population Tubulin-Different-Phenotype (%),[11],27%
same,Total Cell Count,[11],115
same,Population Apoptotic (%),[12],50%
same,Population Fragmented Nuclei (%),[12],50%
same,Population Healthy Nuclei (%),[12],38%
same,Population Hoechst High Intensity Objects (%),[12],5%
same,Population Membrane Permeable-Phenotype (%),[12],16%
same,Population Mitotic Cells (%),[12],50%
same,Population Normal (%),[12],94%
same,Population Pyknosed Nuclei (%),[12],10%
same,Population Tubulin-Different-Phenotype (%),[12],51%
same,Total Cell Count,[12],155
